Compound activity as filed in PubChem BioAssay.
The list is not random: actives were taken first. Their share in the collection is about 3.1%.
OX1R antag-1 – OX1R (HCRTR1) antagonists, primary screen, fluorescence, CHO/OX1R cells, Fluo-8 calcium, orexin A; Orexin/Hypocretin receptor type 1 (Homo sapiens), O43613; Fluo-8 calcium fluorescence; inhibition, % at 5 µM; 330,000 tested, 0.43% active; AID 434989, 2010;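 active means inhibition above its plate's threshold, mean inhibition of all tested compounds on the plate plus 3 SD, cut at about 37% in these data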
CHO parental Ca – ATP-evoked calcium signal inhibitors, parental CHO, primary screen, counter-screen for OX1R antagonist project, cell-based, fluorescence, Fluo-8 calcium dye; parental CHO-K1, ATP-induced calcium, Fluo-8 fluorescence; inhibition, % at 5.6 µM; 330,000 tested, 0.63% active; AID 463079, 2010;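 active means inhibition above that plate's mean sample inhibition plus 3 SD, cut at about 26% in these data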
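Test system: parental CHO cells; detection: calcium-sensitive Fluo-8 fluorescence; evaluation: percent inhibition of calcium signal; also added: ATP as calcium-mobilizing challenge; repeats: one well per compound; control set: ATP-challenged DMSO wells low, unchallenged DMSO wells high; compound: single nominal dose of 5.6 µM per compound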
OX1R antag-2 – antagonists of human orexin 1 receptor (OX1R); OX1R-expressing cells, FRET antagonist read-out; inhibition, % at 6.6 µM; 330,000 tested, 1.8% active; AID 485270, 2010; in the data active means inhibition mostly above about 38%, no sharp cut-off; inactive means mostly below about 40%
GPR7 antagonist – GPR7 receptor antagonists, primary screen, cell-based, fluorescence, single concentration. Neuropeptides B/W receptor type 1 (Homo sapiens), P48145. GPR7-expressing cells, fluorescence antagonist assay. inhibition, % at 4.4 µM. 290,000 tested, 1.1% active; in the data active means inhibition above about 16%, passing the limit was not always enough;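 further: cells stimulated with the agonist NPW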
GalR3 antagonist – GalR3 antagonists in HEK293 cells, primary screen, cell-based, fluorescence readout | Galanin receptor type 3 (Homo sapiens), O60755 | HEK293 GalR3-CNG cAMP membrane potential fluorescence; galR3 body fused to GalR1 C-terminus | inhibition, % at 3 µM | 360,000 tested, 0.44% active | AID 651719, 2012;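 active means inhibition above the screen-wide average plus 3 SD, cut at about 13% in these data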;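 further: forskolin and galanin both at EC90 stimulate the cells; cAMP rise reported by CNG channel membrane potential dye signal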
Target sequence (O60755 1-299 limits assumed): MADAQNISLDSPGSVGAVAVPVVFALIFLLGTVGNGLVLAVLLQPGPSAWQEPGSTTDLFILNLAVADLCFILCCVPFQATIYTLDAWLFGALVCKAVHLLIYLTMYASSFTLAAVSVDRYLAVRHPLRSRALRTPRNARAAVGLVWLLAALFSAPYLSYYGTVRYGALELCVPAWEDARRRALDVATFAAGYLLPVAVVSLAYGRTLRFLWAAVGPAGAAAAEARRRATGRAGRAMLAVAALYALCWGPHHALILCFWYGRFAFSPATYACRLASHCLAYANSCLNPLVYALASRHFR
Numbers stand for hits.

`O=C(NCCN1CCC(n2c(=O)[nH]c3ccccc32)CC1)c1cccs1` gave GalR3 antagonist inactive.
Screening Cc1cc(/C=C2\SC(=S)NC2=O)c(C)n1-c1ccccc1 returned OX1R antag-1 inactive, CHO parental Ca inactive, OX1R antag-2 45, GPR7 antagonist inactive and GalR3 antagonist inactive.
`Cc1cc(NC(=O)COC(=O)c2cc([N+](=O)[O-])ccc2N2CCOCC2)ccc1Br` gave OX1R antag-1 inactive, CHO parental Ca inactive, OX1R antag-2 37 and GalR3 antagonist inactive.
`Cc1ccc(NC(=S)N(CCN(C)C)Cc2cc3cccc(C)c3[nH]c2=O)cc1` gave OX1R antag-1 inactive, CHO parental Ca inactive, OX1R antag-2 inactive, GPR7 antagonist inactive and GalR3 antagonist inactive.
`CC(C)(C)C#CCn1c(/C=[N+](\[O-])C2CCCCC2)nc2ccccc21` gave OX1R antag-1 inactive, CHO parental Ca inactive, OX1R antag-2 inactive and GPR7 antagonist inactive.
`CCCCCCNC(=O)N[C@H](C(=O)NCCC[C@H]1CN2C(=NC[C@H]2C)N1CCC(c1ccccc1)c1ccccc1)C(C)O` (stereo not given in full) gave OX1R antag-1 inactive, CHO parental Ca inactive and OX1R antag-2 inactive.
Screening Cc1cccc(C(=O)N2CCN(c3ccc([N+](=O)[O-])c(N4CCOCC4)c3)CC2)c1 returned OX1R antag-1 inactive, CHO parental Ca inactive, OX1R antag-2 75, GPR7 antagonist inactive and GalR3 antagonist inactive.
For O=S1(=O)N=C(N(CCO)/N=C/c2ccc(Cl)cc2)c2ccccc21 the results were OX1R antag-1 inactive, CHO parental Ca inactive, OX1R antag-2 inactive, GPR7 antagonist inactive and GalR3 antagonist inactive.
`O=Cc1ccc(-c2c(-c3ccccc3)oc3c2C(OCCCCO)CCC3)o1` (stereo not given) gave GalR3 antagonist inactive.
O=C(Nc1cccc(C(F)(F)F)c1)C1CCCN1S(=O)(=O)c1cccc2cccnc12 (stereo not given) was read as OX1R antag-1 80, CHO parental Ca inactive, OX1R antag-2 91, GPR7 antagonist inactive and GalR3 antagonist inactive.
`CC(NS(=O)(=O)c1cccc(S(=O)(=O)c2ccccc2)c1)C(=O)O` (stereo not given) gave OX1R antag-1 inactive, CHO parental Ca inactive, OX1R antag-2 inactive, GPR7 antagonist inactive and GalR3 antagonist inactive.
`CCOC(=O)C1=C(CC)Nc2ccccc2N=C1NC(=O)Nc1ccc(Cl)c(Cl)c1` gave OX1R antag-1 64.4, CHO parental Ca 63.7, OX1R antag-2 95.7, GPR7 antagonist inactive and GalR3 antagonist inactive.
For O=C(NCC(c1ccco1)N1CCCCC1)c1ccc([N+](=O)[O-])s1 (stereo not given) the results were OX1R antag-1 inactive, CHO parental Ca inactive, OX1R antag-2 56.4 and GalR3 antagonist inactive.
Screening COc1cc2c(cc1OC)CN(C(=O)c1ccc([N+](=O)[O-])o1)CC2 returned OX1R antag-1 inactive, CHO parental Ca inactive, OX1R antag-2 45.6, GPR7 antagonist inactive and GalR3 antagonist inactive.
For COC(=O)c1cc2c(c3c4ccccc4n(S(=O)(=O)c4cccc(C)c4)c13)C(=O)N(C)C2 the results were GalR3 antagonist inactive.
Screening COc1ccc(-c2cc(=O)c3ccccc3o2)cc1 returned OX1R antag-1 inactive, CHO parental Ca inactive, OX1R antag-2 67.3 and GalR3 antagonist inactive.
Screening CCn1ncc(CNC(=O)c2cccc([N+](=O)[O-])c2)c1C returned OX1R antag-1 inactive, CHO parental Ca inactive, OX1R antag-2 inactive and GPR7 antagonist inactive.
Screening CCCCCn1c(=O)[nH]c2cc(C(=O)NCCc3ccc(OC)c(OC)c3)ccc2c1=O returned OX1R antag-1 inactive, CHO parental Ca inactive, OX1R antag-2 inactive, GPR7 antagonist inactive and GalR3 antagonist inactive.
For O=c1/c(=C\c2cc([N+](=O)[O-])cc([N+](=O)[O-])c2O)sc2nc3ccccc3n12 the results were OX1R antag-1 inactive, CHO parental Ca inactive, OX1R antag-2 72.2 and GPR7 antagonist inactive.
For CCN1CCN(c2ccc(S(=O)(=O)N3CCCCC3)cc2NC(=O)Cc2ccc(Cl)c(Cl)c2)CC1 the results were OX1R antag-1 inactive, CHO parental Ca 74 and OX1R antag-2 inactive.
For CN(CC(=O)Nc1ccc(F)cc1)C(=O)COC(=O)c1nc(Cl)ccc1Cl the results were GalR3 antagonist inactive.
